Screening results: PubChem BioAssay, several laboratories
A selection: hits, their analogues and other compounds. The true share with any hit is near 3.5%.
MEKK3 PB1 HTS: modulators of MEKK3-MEK5 PB1 binding, primary screen, biochemical, wildtype MEKK3, multiplex bead flow cytometry, Alexa488-MEK5. Mitogen-activated protein kinase kinase kinase 3 (Homo sapiens), Q99759. bead-based flow cytometry, Alexa488-MEK5 binding to MEKK3; actives lie on both sides; 0 = blocked by unlabeled MEK5, 100 = vehicle. binding response (% of control), % at 10 µM. 290,000 compounds, 1.4% hits. AID 1529, 2009;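 active = binding response more than 3 SD above or below the average of its plate-row segment, actives on both sides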;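 also: Alexa488 bead fluorescence after subtracting the streptavidin-only scavenger bead signal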
WT yeast gro inh: growth inhibition of WT strain, primary screen, mitochondrial fusion inhibitor project, WT and mutant strains, chemical genetic; AID 1362, 2008; 190,000 compounds, 2.1% hits; inhibition, % at 10 µM; mitochondrial fusion phenotypic screen; in the data active = inhibition above about 58%; tested in S. cerevisiae
MEKK2 WT-MEK5: modulators of MEK5 binding to wildtype MEKK2, primary screen, biochemical, multiplex bead flow cytometry, Alexa488-MEK5; 290,000 compounds, 1.1% hits; binding response (% of control), % at 10 µM; Alexa488-MEK5 binding to MEKK2 WT; actives lie on both sides; Mitogen-activated protein kinase kinase kinase 2 (Homo sapiens), Q9Y2U5; in the data active = binding response below about 67% or above about 130%
MEKK2mut PB1 HTS: MEK5 binding signal on mutant MEKK2 PB1, primary screen, biochemical, multiplex bead flow cytometry, Alexa488-MEK5 | percent response, % at 10 µM | 290,000 compounds, 0.35% hits | Alexa488-MEK5 binding to MEKK2 mutant; in the data active = percent response above about 24%, passing the limit was not always enough
ABCB1 block: ABCB1 efflux pump inhibitors, primary screen, cell-based, multiplex, flow cytometry, ABCG2 counter-screen | AID 1326, 2008 | inhibition, % at 6.6 µM | CCRF-Adr cells, JC-1 efflux | 190,000 compounds, 0.067% hits; in the data active = inhibition above about 40%;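 also: 0% = vehicle and 100% = reference inhibitor; higher value means more JC-1 retained so stronger ABCB1 efflux block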
ABCG2 inh: ABCG2 efflux pump inhibitors, primary screen, multiplex with ABCB1, IgMXP3 cells, flow cytometry; Broad substrate specificity ATP-binding cassette transporter ABCG2 (Homo sapiens), Q9UNQ0; JC-1 efflux; inhibition, % at 6.6 µM; 190,000 compounds, 0.1% hits;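 active = inhibition above 80%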;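 also: 0% = DMSO and 100% = nicardipine control wells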
Target sequence (Q9UNQ0 whole entry, looked up): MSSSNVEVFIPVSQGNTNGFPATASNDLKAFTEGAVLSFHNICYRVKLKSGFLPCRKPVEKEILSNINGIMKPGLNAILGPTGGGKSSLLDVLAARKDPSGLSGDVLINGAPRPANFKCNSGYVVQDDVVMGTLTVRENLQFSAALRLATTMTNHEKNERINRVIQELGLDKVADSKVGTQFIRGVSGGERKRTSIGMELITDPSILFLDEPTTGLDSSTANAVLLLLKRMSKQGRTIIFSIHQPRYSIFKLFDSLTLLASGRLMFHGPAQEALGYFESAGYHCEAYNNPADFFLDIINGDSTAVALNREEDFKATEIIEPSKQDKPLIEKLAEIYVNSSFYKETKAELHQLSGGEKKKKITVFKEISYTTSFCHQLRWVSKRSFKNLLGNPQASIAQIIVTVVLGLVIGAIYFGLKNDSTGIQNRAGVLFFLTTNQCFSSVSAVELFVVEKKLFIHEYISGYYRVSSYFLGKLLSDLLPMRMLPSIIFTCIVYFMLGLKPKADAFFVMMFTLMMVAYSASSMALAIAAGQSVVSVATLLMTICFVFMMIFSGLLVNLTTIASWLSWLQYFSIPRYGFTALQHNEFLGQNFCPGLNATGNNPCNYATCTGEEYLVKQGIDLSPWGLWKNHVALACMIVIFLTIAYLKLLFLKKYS
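System: two drug-resistant human cell lines, ABCG2 and ABCB1; controls: nicardipine high and DMSO low controls; times: 10 min exposure at 25 °C with rotation, no wash; detection: flow cytometry of retained JC-1 fluorescence; read-out basis: percent efflux inhibition, scaled nicardipine 100% to DMSO 0%; doses: one concentration, 6.6 µM final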
MEKK2wt confirm: modulators of MEK5 binding to wildtype MEKK2, confirmation, biochemical, single concentration, multiplex bead flow cytometry. shares compounds with MEKK3 PB1 HTS. Alexa488-MEK5 binding to MEKK2 WT; actives lie on both sides. binding response (% of control), % at 10 µM. 5,900 compounds, 2.4% hits. AID 1892, 2009; in the data active = binding response below about 16% or above about 210%; inactive = in between
MEKK2mut confirm: mutant MEKK2 PB1-MEK5 binding signal retest – biochemical, single concentration, multiplex bead flow cytometry, confirmation; percent response, % at 10 µM; shares compounds with MEKK3 PB1 HTS; AID 1893, 2009; 5,900 compounds, 2% hits; Alexa488-MEK5 binding to MEKK2 mutant; in the data active = percent response mostly above about 71%, no sharp cut-off; inactive = mostly below about 38%;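 also: higher means compound restores mutant binding toward wildtype level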
MEKK3-MEK5 inh: MEKK3 wild-type PB1 binding to MEK5, inhibitors, confirmation, biochemical, bead multiplex flow cytometry, single concentration, wildtype; binding response (% of control), % at 10 µM; AID 1894, 2009; 5,900 compounds, 1.8% hits; shares compounds with MEKK3 PB1 HTS; Alexa488-MEK5 binding to MEKK3; hits give low values;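 active = binding response below 72% of control, or above a set upper limit, though filed actives all read lower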;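 also: 100% = DMSO only wells and 0% = binding blocked by excess unlabeled MEK5; lower values mean stronger disruption of MEK5 binding to MEKK3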
Numbers without * were called inactive; . = no result given; [ ] = remark or other dose.

SMILES	MEKK3 PB1 HTS	WT yeast gro inh	MEKK2 WT-MEK5	MEKK2mut PB1 HTS	ABCB1 block	ABCG2 inh	MEKK2wt confirm	MEKK2mut confirm	MEKK3-MEK5 inh
O=C(CSc1nc2ccccc2c(=O)n1-c1ccccc1)N1CCN(CCO)CC1	2.0*[inhibitor]	-1	3.0*[inhibitor]	-21	0	2	96	1	104
O=C(COC(=O)C1(c2cccc(F)c2)CCCC1)NCc1cccs1	102	0	95	-1	2	3	.	.	.
O=C(Cc1nn[nH]n1)NCc1ccccc1Cl	103	-8	103	20	1	1	.	.	.
CC(C)N(C(=O)CSc1nnc(Cc2csc(Nc3ccccc3)n2)o1)C(C)C	75*[inhibitor]	30	90	-2	2	7	108	5	105
Cc1cccc(-n2[nH]c(C)c(C=Nc3ccc4[nH]c(=O)[nH]c4c3)c2=O)c1	129*	2	107	0	-1	-6	123	11	104
CCOc1ccc(NC(=O)c2cc3cc4ccc(OC)cc4nc3o2)cc1	2.0*[inhibitor]	-1	1.0*[inhibitor]	-14	0	-1	94	-2	103
Cc1ccc([N+](=O)[O-])c(OCCCN2CCCCCC2)c1	99	9	169*	66*	0	0	130	16	104
CCC(C)n1c(SCc2ccccc2)nc2ccsc2c1=O (stereo not drawn)	151*	65*	108	1	0	9	96	-1	97
CCc1c(C)nc2c(Br)cccc2c1SCCC#N	143*	4	102	2	1	3	102	-2	101
CCCN1CCN(CCCNC(=O)c2cc3c(s2)-c2ccccc2OC3)CC1	102	.	120	8	.	.	.	.	.
Cc1cc(Cl)ccc1NC(=S)NCc1ccccc1Cl	128*	51	109	0	1	5	103	2	101
Cc1ccc(Nc2cc(C)nc(N3CCOCC3)n2)cc1	101	18	100	7	1	6	.	.	.
COc1cc(OC)c2ccc(=O)oc2c1C(CCN1CCCC1)c1ccc(N(C)C)cc1 (stereo not drawn)	104	.	102	4	.	.	.	.	.
CC(C)(C)C(=O)c1sc2nc(-c3cccs3)cc(C(F)(F)F)c2c1N	94	6	53*[inhibitor]	-9	33	20	102	6	103
Nc1nc(C23CC4CC(CC(C4)C2)C3)[nH]c(=O)n1	97	.	98	1	.	.	.	.	.
Cc1cc(OCC(=O)NC(C)(C)C)ccc1Cl	128*	3	105	1	0	12	99	3	103
COCCOC(=O)c1c(C)oc2ccc(NS(=O)(=O)c3ccccc3)cc12	100	22	98	0	1	3	.	.	.
Cc1ccc(-n2c(SCC(=O)N3CC(=O)Nc4ccccc43)nc3ccccc3c2=O)cc1C	136*	-9	99	0	10	6	92	-6	97
C[N+](C)(C)C/C=C1/COCO1	117	-10	120	27*	0	2	111	13	108
CCN(CC)CCOC(=O)c1ccc(N/C=C(/C#N)c2nc(-c3ccc(OC)c(OC)c3)cs2)cc1	29*[inhibitor]	.	94	-1	.	.	53	-45	15*
Cc1ccc(CCN2CC(C(=O)NCCCN3CCCCCC3)CC2=O)cc1 (stereo not drawn)	95	28	138*	21	0	-1	119	5	100
COc1cccc([C@@H]2Oc3ccc(OC)cc3C(=O)[C@H]2OC(=O)NCc2ccc3c(c2)OCO3)c1	98	14	97	-4	3	29	.	.	.
O=S(=O)(c1ccccc1)N1CCN=C1SCc1cccc(Cl)c1	108	54	102	4	3	13	.	.	.
CCc1nnc(NS(=O)(=O)c2ccc(N/C=C\C(=O)c3ccc(C)cc3)cc2)s1	104	-16	105	7	0	-1	.	.	.
CCC(=O)c1ccc(OCC(O)CN2CCN(C(c3ccccc3)c3ccccc3)CC2)cc1 (stereo not drawn)	105	18	158*	18	2	4	114	8	103
SMILES	MEKK3 PB1 HTS	WT yeast gro inh	MEKK2 WT-MEK5	MEKK2mut PB1 HTS	ABCB1 block	ABCG2 inh	MEKK2wt confirm	MEKK2mut confirm	MEKK3-MEK5 inh
Nc1ccc(C(=O)N/N=C/c2cn(Cc3ccc(F)cc3)c3ccccc23)cc1	100	.	93	-2	.	.	.	.	.
O=C(OCC(=O)N1CCCC1)c1c(Cl)ccc(Cl)c1Cl	101	.	101	5	.	.	.	.	.
CN(C)N1C(N)=C(C#N)C(c2ccccc2F)C2=C1CC(C)(C)CC2=O (stereo not drawn)	102	.	100	0	.	.	.	.	.
CCOC(=O)C1CCN(C(=O)c2ccccc2CCc2ccccc2)CC1	103	.	108	3	.	.	.	.	.
OC(COc1ccc2ccccc2c1)Cn1ccnc1 (stereo not drawn)	111	-1	115	6	0	5	.	.	.
COc1ccc(NC(=O)CCC(=O)c2cccs2)cc1S(=O)(=O)Nc1ccc(Cl)cc1	110	-7	119	20	0	11	.	.	.
Cc1nn(C(=O)c2cccc([N+](=O)[O-])c2)c(C)c1Sc1ccccc1	104	25	105	6	1	27	.	.	.
COc1ccc(NC(=O)CN(C)CC(=O)Nc2cccc(C(C)=O)c2)cc1	95	.	99	-9	.	.	.	.	.
CCO[C@@H]1OC(C(=O)NC2CC2)=C[C@H](c2c[nH]c3ccccc23)[C@H]1CCCO	82*[inhibitor]	.	111	1	.	.	99	-7	103
O=C(CNC(=O)c1cccc(F)c1)N/N=C/c1cccs1	106	.	107	7	.	.	.	.	.
CC(=O)Nc1ccc(Nc2cc(N3CCOCC3)c3nonc3c2[N+](=O)[O-])cc1	45*[inhibitor]	1	49	-17	0	4	101	-1	103
Cc1ccccc1OCC(O)CN1CCN(CC(O)COc2ccccc2C)CC1 (stereo not drawn)	99	0	107	6	3	1	.	.	.
CCC(C)NC(=O)Cc1cn(C)c2ccccc12 (stereo not drawn)	3.0*[inhibitor]	-6	3.0*[inhibitor]	-14	0	1	102	-12	96
COc1ccc(CCNC(=O)CSc2nc(O)cc(=O)[nH]2)cc1OC	134*	.	114	29	.	.	106	10	110
